# Measurements: ChEMBL document CHEMBL1687712, “Antiviral effects of lamivudine, emtricitabine, adefovir dipivoxil, and tenofovir disoproxil fumarate administered orally alone and in combination to woodchucks with chronic woodchuck hepatitis virus infection” (Antimicrob Agents Chemother, 2008)
# Calls of active or inactive are those of the source. No cut-off for these calls is given here.
# Key:
# [1] = tested on: Woodchuck hepatitis virus; test: Antiviral activity against Woodchuck hepatitis virus infected in woodchuck assessed as frequency of hepatocytes expressing viral antigen at 15 mg/kg, po qd for 48 weeks measured on 60th week; format: functional, Hepatocyte
# In short: (§1)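 Chronic WHV-carrier woodchucks, 5 per group, given 15 mg/kg/day orally once daily for 48 weeks in liquid diet; placebo is diet alone. Liver biopsies at pretreatment, weeks 12, 36, 48 and 12 weeks after withdrawal. Cytoplasmic WHsAg staining scored 0–4: 1 ≤1%, 2 ≤2%, 3 ≤5%, 4 ≥10% of hepatocytes.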
# [2] = tested on: Woodchuck hepatitis virus; test: Antiviral activity against Woodchuck hepatitis virus infected in woodchuck assessed as reduction of viral antigen level in serum at 15 mg/kg, po qd measured on 12th week on 48 weeks study (reference value: 4.3 +/- 1.5 log10 ng/ml); format: functional
# [3] = tested on: Woodchuck hepatitis virus; test: Antiviral activity against Woodchuck hepatitis virus infected in woodchuck assessed as reduction of viral antigen level in serum at 15 mg/kg, po qd for 48 weeks (reference value: 3.8 +/- 1.3 log10 ng/ml); format: functional
# [4] = tested on: Woodchuck hepatitis virus; test: Antiviral activity against Woodchuck hepatitis virus infected in woodchuck assessed as reduction of viral DNA replicative intermediate level per ug of total cell DNA at 15 mg/kg, po qd for 48 weeks measured on 60th week (reference value: 979 pg); format: functional
# In short: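 Chronic WHV-carrier woodchucks, 5 per group, 15 mg/kg/day oral once daily for 48 weeks in liquid diet. Needle liver biopsies were snap-frozen in liquid nitrogen and stored at −70°C. Hepatic WHV DNA replicative intermediates were quantified by Southern blot (pg/μg total cell DNA) and WHV RNA by Northern blot; group means ± SD were compared with pretreatment and placebo.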
# [5] = tested on: Woodchuck hepatitis virus; test: Antiviral activity against Woodchuck hepatitis virus infected in woodchuck assessed as reduction of viral antigen positive hepatocytes at 15 mg/kg, po qd measured on 12th week on 48 weeks study (reference value: 55 +/- 32 %); format: functional, Hepatocyte; set-up: scale not given: the % may be the effect or the level left
# In short: (§2)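 Chronic WHV-carrier woodchucks, 5 per group, 15 mg/kg/day oral once daily for 48 weeks in liquid diet. Liver biopsies were taken at pretreatment, weeks 12, 36, 48 and week 60. Percentage of hepatocytes positive for WHcAg was given as group mean ± SD and compared with pretreatment and placebo.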
# [6] = tested on: Woodchuck hepatitis virus; test: Antiviral activity against Woodchuck hepatitis virus infected in woodchuck assessed as reduction of viral antigen positive hepatocytes at 15 mg/kg, po qd measured on 36th week on 48 weeks study (reference value: 41 +/- 25 %); format: functional, Hepatocyte; set-up: scale not given: the % may be the effect or the level left; in short: as §2
# [7] = tested on: Woodchuck hepatitis virus; test: Antiviral activity against Woodchuck hepatitis virus infected in woodchuck assessed as reduction of viral antigen positive hepatocytes at 15 mg/kg, po qd for 48 weeks measured on 60th week (reference value: 26 %); format: functional, Hepatocyte; set-up: scale not given: the % may be the effect or the level left; in short: as §2
# [8] = tested on: Woodchuck hepatitis virus; test: Antiviral activity against Woodchuck hepatitis virus infected in woodchuck assessed as frequency of hepatocytes expressing viral antigen at 15 mg/kg, po qd measured on 36th week on 48 weeks study; format: functional, Hepatocyte; in short: as §1
# [9] = tested on: Woodchuck hepatitis virus; test: Antiviral activity against Woodchuck hepatitis virus infected in woodchuck assessed as absent of lesion in portal hepatitis at 15 mg/kg, po qd for 48 weeks measured on 60th week; format: functional, organism-based; set-up: dose 15 mg/kg
# In short: (§3)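 Chronic WHV-carrier adult woodchucks (inoculated at 3 days of age), 5 per group, dosed orally once daily for 48 weeks by dose syringe, drug in saline suspended in semisynthetic liquid diet; placebo is diet alone. Ultrasound-guided needle liver biopsies under ketamine/xylazine, formalin-fixed, H&E stained; portal and lobular hepatitis graded 0 (absent) to 4 (most severe).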
# [10] = tested on: Woodchuck hepatitis virus; test: Antiviral activity against Woodchuck hepatitis virus infected in woodchuck assessed as absent of lesion in lobular hepatitis at 15 mg/kg, po qd measured on 12th week on 48 weeks study; format: functional, organism-based; set-up: dose 15 mg/kg
# In short: (§4)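 Adult chronic WHV-carrier woodchucks (neonatally inoculated), 5 per group, given drug once daily by dose syringe in semisynthetic liquid diet, for 48 weeks; placebo got diet alone. Ultrasound-guided needle liver biopsies under ketamine/xylazine anesthesia at pretreatment, weeks 12, 36, 48 and 12 weeks post-withdrawal. Biopsies were formalin-fixed, paraffin-embedded and H&E stained. Portal and lobular hepatitis were graded 0 (absent) to 4 (most severe).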
# [11] = tested on: Woodchuck hepatitis virus; test: Antiviral activity against Woodchuck hepatitis virus infected in woodchuck assessed as absent of lobular in portal hepatitis at 15 mg/kg, po qd for 48 weeks; format: functional, organism-based; set-up: dose 15 mg/kg; in short: as §4
# [12] = tested on: Woodchuck hepatitis virus; test: Antiviral activity against Woodchuck hepatitis virus infected in woodchuck assessed as absent of lesion in lobular hepatitis at 15 mg/kg, po qd for 48 weeks measured on 60th week; format: functional, organism-based; set-up: dose 15 mg/kg; in short: as §4
# Marmota monax [13] = test: Toxicity in Woodchuck hepatitis virus infected woodchuck assessed as effect on hematological parameters at 15 mg/kg, po qd for 48 weeks measured up to 60 weeks; format: organism-based; set-up: dose 15 mg/kg, route oral; settings: in vivo
# In short: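 Chronic WHV-carrier woodchucks, 5 per group, were dosed orally once daily in liquid diet for 48 weeks, with a placebo diet-only group. Body weights were monitored. Complete blood counts were taken 2 weeks pretreatment, at weeks 12, 36 and 48 of treatment, and 12 weeks after withdrawal. Values were compared with placebo controls.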
# Marmota monax [14] = test: Toxicity in Woodchuck hepatitis virus infected woodchuck assessed as increase of serum gamma-glutamyltransferase activity at 15 mg/kg, po qd for 48 weeks; format: organism-based; set-up: dose 15 mg/kg, route oral; settings: in vivo, 8064 h
# In short: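 Woodchucks chronically infected with WHV, 5 per group, received oral drug once daily in liquid diet for 48 weeks; placebo got diet only. Serum chemistry (GGT, ALP, ALT, AST, SDH, among others) was run 2 weeks pretreatment, at week 0, every other week to week 12, then monthly to week 48. Sampling continued at 2, 4, 6, 8 and 12 weeks post-treatment.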
# [15] = tested on: Woodchuck hepatitis virus; test: Antiviral activity against Woodchuck hepatitis virus infected in woodchuck assessed as absent of lesion in portal hepatitis at 15 mg/kg, po qd measured on 36th week on 48 weeks study; format: functional, organism-based; set-up: dose 15 mg/kg; in short: as §3
Structure (SMILES),Activity [1] [%],Activity [2] [log10ng/ml],Activity [3] [log10ng/ml],Activity [4] [pg],Activity [5] [%],Activity [6] [%],Activity [7] [%],Activity [8] [%],Activity [9],Activity [10],Activity [11],Activity [12],Activity (Marmota monax [13]),Activity (Marmota monax [14]),Activity [15]
CC(C)(C)C(=O)OCOP(=O)(COCCn1cnc2c(N)ncnc21)OCOC(=O)C(C)(C)C [ADEFOVIR DIPIVOXIL],1,4.3,4.1,1147,21,45,48,5,Active,Active,Active,Active,Non-toxic,Toxic,–
CC(C)OC(=O)OCOP(=O)(CO[C@H](C)Cn1cnc2c(N)ncnc21)OCOC(=O)OC(C)C.O=C(O)/C=C/C(=O)O [TENOFOVIR DISOPROXIL FUMARATE],2,3.4,3.6,1374,30,20,39,1,Active,Active,–,–,Non-toxic,Toxic,Active
